Measurements as given in ChEMBL document CHEMBL3585321, “Synthesis and antimicrobial activity of chloramphenicol-polyamine conjugates” (Bioorg Med Chem, 2015).
Calls of active or inactive are those of the source. The rule behind the calls is not given here.

Key:
[1] = Inhibition of Escherichia coli K-12 70S ribosome poly(U)-programmed ribosome (complex C) bearing tRNAPhe at E-site and Ac[3H]Phe-tRNA at P-site assessed as reduction in peptide bond formation using puromycin(S) substrate
[2] = system: Staphylococcus aureus; experiment: Antibacterial activity against methicillin-resistant Staphylococcus aureus GRE2372 assessed as inhibition of bacterial growth; type: functional, organism-based
[3] = system: Staphylococcus aureus; experiment: Antibacterial activity against methicillin-resistant Staphylococcus aureus GRE2691 assessed as inhibition of bacterial growth; type: functional, organism-based
[4] = system: Staphylococcus aureus; experiment: Antibacterial activity against methicillin-resistant Staphylococcus aureus GRE2272 assessed as inhibition of bacterial growth; type: functional, organism-based
[5] = system: Escherichia coli; experiment: Antibacterial activity against wild type Escherichia coli K-12 assessed as inhibition of bacterial growth at antibacterial IC50 level in presence of 10 times IC50 levels of spermine; type: functional, organism-based
How it was run: (§1)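 Cells started at A560 0.020 in M9 medium with drug at its own growth IC50, alone or with putrescine, spermidine or spermine at 10×IC50. Cultures run until the drug-free control reached A560 0.800. Growth given as percent of control optical density. At least three experiments, two replicates each, mean±SD, p<0.05.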

[6] = system: Escherichia coli; experiment: Antibacterial activity against wild type Escherichia coli K-12 assessed as inhibition of bacterial growth at antibacterial IC50 level in presence of 10 times IC50 levels of spermidine; type: functional, organism-based; how it was run: as §1
[7] = system: Staphylococcus aureus; experiment: Antibacterial activity against wild type Staphylococcus aureus assessed as inhibition of bacterial growth at antibacterial IC50 level in presence of 10 times IC50 levels of spermine; type: functional, organism-based; how it was run: as §1
[8] = system: Staphylococcus aureus; experiment: Antibacterial activity against wild type Staphylococcus aureus assessed as inhibition of bacterial growth at antibacterial IC50 level in presence of 10 times IC50 levels of putrescine; type: functional, organism-based; how it was run: as §1
[9] = system: Escherichia coli; experiment: Antibacterial activity against wild type Escherichia coli K-12 assessed as inhibition of bacterial growth at antibacterial IC50 level in presence of 10 times IC50 levels of putrescine; type: functional, organism-based; how it was run: as §1
[10] = system: Staphylococcus aureus; experiment: Antibacterial activity against wild type Staphylococcus aureus assessed as inhibition of bacterial growth at antibacterial IC50 level in presence of 10 times IC50 levels of spermidine; type: functional, organism-based; how it was run: as §1
[11] = system: Escherichia coli; experiment: Activity of Escherichia coli chloramphenicol acetyltransferase assessed as coenzyme A formation using acetyl coenzyme A at 0.154 mM
[12] = system: Escherichia coli; experiment: Ratio of Vmax to Km for Escherichia coli chloramphenicol acetyltransferase assessed as coenzyme A formation using acetyl coenzyme A at 0.154 mM
[13] = system: Escherichia coli; experiment: Antibacterial activity against wild type Escherichia coli K-12 assessed as inhibition of bacterial growth; type: functional, organism-based
[14] = system: Staphylococcus aureus; experiment: Antibacterial activity against wild type Staphylococcus aureus assessed as inhibition of bacterial growth; type: functional, organism-based
[15] = system: Escherichia coli; experiment: Antibacterial activity against Escherichia coli Rosetta(DE3) containing rare tRNA genes and chloramphenicol resistant gene in pLysS plasmid assessed as inhibition of bacterial growth; type: functional, organism-based
How it was run: (§2)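 IC50 from bacterial cultures grown in LB medium without drug or with drug across a range of concentrations, reported in μM. Three independent experiments, each with two replicates, given as mean±SD.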

[16] = system: Escherichia coli; experiment: Antibacterial activity against Escherichia coli BL21(DE3) expressing delta-tolC gene assessed as inhibition of bacterial growth; type: functional, organism-based; how it was run: as §2

SMILES: NCCCCNCCCCNCCCNC(=O)[C@@H](NC(=O)C(Cl)Cl)[C@H](O)c1ccc([N+](=O)[O-])cc1
- Ki [1]: 5 µM

SMILES: NCCCN(CCCCN(Cc1ccccc1)Cc1ccccc1)C(=O)CCC(=O)N[C@H](CO)[C@H](O)c1ccc([N+](=O)[O-])cc1 [listing 1 of 2 here]
- Ki [1]: 0.28 µM

SMILES: NCCCCNC(=O)CCC(=O)N[C@H](CO)[C@H](O)c1ccc([N+](=O)[O-])cc1
- Ki [1]: 0.9 µM

SMILES: CC[C@H]1OC(=O)[C@H](C)[C@@H](O[C@H]2C[C@@](C)(OC)[C@@H](O)[C@H](C)O2)[C@H](C)[C@@H](O[C@@H]2O[C@H](C)C[C@H](N(C)C)[C@H]2O)[C@](C)(O)C[C@@H](C)C(=O)[C@H](C)[C@@H](O)[C@]1(C)O
- growth inhibition (GI) [2]: inactive
- growth inhibition (GI) [3]: inactive
- growth inhibition (GI) [4]: inactive

SMILES: CC(=O)N[C@@H]1[C@H](Oc2c3cc4cc2Oc2ccc(cc2Cl)[C@@H](O[C@@H]2O[C@@H](CO)[C@@H](O)[C@H](O)[C@@H]2NC(C)=O)[C@@H]2NC(=O)[C@H](NC(=O)[C@@H]4NC(=O)[C@H]4NC(=O)[C@@H](Cc5ccc(c(Cl)c5)O3)NC(=O)[C@H](N)c3ccc(O)c(c3)Oc3cc(O)cc4c3)c3ccc(O)c(c3)-c3c(O[C@H]4O[C@H](CO)[C@@H](O)[C@@H](O)[C@@H]4O)cc(O)cc3[C@@H](C(=O)O)NC2=O)O[C@@H](CO)[C@@H](O)[C@@H]1O
- growth inhibition (GI) [2]: Active
- growth inhibition (GI) [3]: Active
- growth inhibition (GI) [4]: Active

SMILES: CO[C@@]1(NC(=O)Cc2cccs2)C(=O)N2C(C(=O)O)=C(COC(N)=O)CS[C@@H]21
- growth inhibition (GI) [2]: inactive
- growth inhibition (GI) [3]: inactive
- growth inhibition (GI) [4]: inactive

SMILES: CO[C@H]1/C=C/O[C@@]2(C)Oc3c(C)c(O)c4c(O)c(c(/C=N/N5CCN(C)CC5)c(O)c4c3C2=O)NC(=O)/C(C)=C\C=C\[C@H](C)[C@H](O)[C@@H](C)[C@@H](O)[C@@H](C)[C@H](OC(C)=O)[C@@H]1C
- growth inhibition (GI) [2]: inactive
- growth inhibition (GI) [3]: Active
- growth inhibition (GI) [4]: Active

SMILES: NCCCCN(CCCN)C(=O)CCC(=O)N[C@H](CO)[C@H](O)c1ccc([N+](=O)[O-])cc1 [listing 1 of 2 here]
- growth inhibition (GI) [5]: inactive
- growth inhibition (GI) [6]: inactive
- growth inhibition (GI) [7]: inactive
- growth inhibition (GI) [8]: inactive
- growth inhibition (GI) [9]: inactive
- growth inhibition (GI) [10]: inactive

SMILES: NCCCN(CCCCN(Cc1ccccc1)Cc1ccccc1)C(=O)CCC(=O)N[C@H](CO)[C@H](O)c1ccc([N+](=O)[O-])cc1 [listing 2 of 2 here]
- Km [11]: 37.7 µM
- Vmax [11]: 1.54 µM/min
- Vmax/Km [12]: 0.041 min⁻¹
- growth inhibition (GI) [5]: inactive
- growth inhibition (GI) [6]: inactive
- growth inhibition (GI) [7]: inactive
- growth inhibition (GI) [8]: inactive
- growth inhibition (GI) [9]: inactive
- growth inhibition (GI) [10]: inactive

SMILES: NCCCCN(CCCN)C(=O)CCC(=O)N[C@H](CO)[C@H](O)c1ccc([N+](=O)[O-])cc1 [listing 2 of 2 here]
- IC50 [13]: > 150 µM
- IC50 [2]: > 100 µM
- IC50 [3]: > 200 µM
- IC50 [14]: 12.7 µM
- IC50 [15]: > 100 µM
- IC50 [4]: > 100 µM
- IC50 [16]: > 100 µM

SMILES: CN[C@H](CC(C)C)C(=O)N[C@H]1C(=O)N[C@@H](CC(N)=O)C(=O)N[C@H]2C(=O)N[C@H]3C(=O)N[C@H](C(=O)N[C@H](C(=O)O)c4cc(O)cc(O)c4-c4cc3ccc4O)[C@H](O)c3ccc(c(Cl)c3)Oc3cc2cc(c3O[C@@H]2O[C@H](CO)[C@@H](O)[C@H](O)[C@H]2O[C@H]2C[C@](C)(N)[C@H](O)[C@H](C)O2)Oc2ccc(cc2Cl)[C@H]1O
- growth inhibition (GI) [2]: Active
- growth inhibition (GI) [3]: Active
- growth inhibition (GI) [4]: Active

SMILES: CN(C)[C@@H]1C(O)=C(C(N)=O)C(=O)[C@@]2(O)C(O)=C3C(=O)c4c(O)cccc4[C@@](C)(O)[C@H]3C[C@@H]12
- growth inhibition (GI) [2]: Active
- growth inhibition (GI) [3]: inactive
- growth inhibition (GI) [4]: inactive

SMILES: NC[C@H]1O[C@H](O[C@H]2[C@H](O)[C@@H](O[C@H]3O[C@H](CO)[C@@H](O)[C@H](N)[C@H]3O)[C@H](N)C[C@@H]2N)[C@H](O)[C@@H](O)[C@@H]1O
- growth inhibition (GI) [2]: inactive
- growth inhibition (GI) [3]: inactive
- growth inhibition (GI) [4]: inactive

SMILES: NCCCNCCCCNCCCNC(=O)CCC(=O)N[C@H](CO)[C@H](O)c1ccc([N+](=O)[O-])cc1
- growth inhibition (GI) [5]: inactive
- growth inhibition (GI) [6]: inactive
- growth inhibition (GI) [7]: inactive
- growth inhibition (GI) [8]: inactive
- growth inhibition (GI) [9]: inactive
- growth inhibition (GI) [10]: inactive
